Laboratory results reported in ChEMBL document CHEMBL1152193, “Structure-activity relationships of natural and non-natural amino acid-based amide and 2-oxoamide inhibitors of human phospholipase A(2) enzymes” (Bioorg Med Chem, 2008).

Tests used:
[1] = biological target: T1, Phospholipase A2 group V (Homo sapiens) (UniProt P39877); assay: Inhibition of human group 5 Ca2+-dependent secretory phospholipase A2 at 0.091 mole fraction by modified Dole assay
T1 sequence (whole entry): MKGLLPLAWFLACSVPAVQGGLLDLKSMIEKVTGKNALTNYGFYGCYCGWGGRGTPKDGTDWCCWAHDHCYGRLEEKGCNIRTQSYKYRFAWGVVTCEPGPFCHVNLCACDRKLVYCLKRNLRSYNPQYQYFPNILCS

[2] = biological target: T2, Cytosolic phospholipase A2 (Homo sapiens) (UniProt P47712); assay: Inhibition of human group 4A cytosolic Ca2+-dependent phospholipase A2 at 0.091 mole fraction by modified Dole assay
T2 sequence (whole entry): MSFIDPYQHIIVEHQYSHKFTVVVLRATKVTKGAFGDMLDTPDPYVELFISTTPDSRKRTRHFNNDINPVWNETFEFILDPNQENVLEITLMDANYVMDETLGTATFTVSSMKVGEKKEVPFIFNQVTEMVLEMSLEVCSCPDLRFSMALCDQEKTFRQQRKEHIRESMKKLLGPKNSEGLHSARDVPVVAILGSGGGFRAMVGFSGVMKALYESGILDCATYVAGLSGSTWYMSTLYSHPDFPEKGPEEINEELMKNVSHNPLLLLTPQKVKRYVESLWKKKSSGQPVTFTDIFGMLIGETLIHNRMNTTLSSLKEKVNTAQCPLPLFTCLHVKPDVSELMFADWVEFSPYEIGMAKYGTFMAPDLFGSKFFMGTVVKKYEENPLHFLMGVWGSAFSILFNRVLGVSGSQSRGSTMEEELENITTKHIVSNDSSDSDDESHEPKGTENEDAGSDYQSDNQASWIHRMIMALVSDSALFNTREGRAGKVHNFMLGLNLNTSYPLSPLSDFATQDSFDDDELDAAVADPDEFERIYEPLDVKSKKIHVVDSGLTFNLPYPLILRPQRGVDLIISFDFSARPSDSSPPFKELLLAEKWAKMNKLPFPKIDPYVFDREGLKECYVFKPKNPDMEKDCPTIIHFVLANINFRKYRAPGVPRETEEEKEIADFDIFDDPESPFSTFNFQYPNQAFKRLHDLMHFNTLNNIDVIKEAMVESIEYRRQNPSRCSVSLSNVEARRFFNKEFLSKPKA
Method in brief: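 Buffer: 100 mM HEPES pH 7.5, 90 μM CaCl2, 2 mM DTT, 0.1 mg/ml BSA. Inhibitor present at 0.091 mole fraction of the total substrate interface; percent inhibition determined.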

[3] = biological target: T3, 85/88 kDa calcium-independent phospholipase A2 (Homo sapiens) (UniProt O60733); assay: Inhibition of human group 6A cytosolic Ca(2+)-independent phospholipase A2 at 0.091 mole fraction by modified Dole assay
T3 sequence (whole entry): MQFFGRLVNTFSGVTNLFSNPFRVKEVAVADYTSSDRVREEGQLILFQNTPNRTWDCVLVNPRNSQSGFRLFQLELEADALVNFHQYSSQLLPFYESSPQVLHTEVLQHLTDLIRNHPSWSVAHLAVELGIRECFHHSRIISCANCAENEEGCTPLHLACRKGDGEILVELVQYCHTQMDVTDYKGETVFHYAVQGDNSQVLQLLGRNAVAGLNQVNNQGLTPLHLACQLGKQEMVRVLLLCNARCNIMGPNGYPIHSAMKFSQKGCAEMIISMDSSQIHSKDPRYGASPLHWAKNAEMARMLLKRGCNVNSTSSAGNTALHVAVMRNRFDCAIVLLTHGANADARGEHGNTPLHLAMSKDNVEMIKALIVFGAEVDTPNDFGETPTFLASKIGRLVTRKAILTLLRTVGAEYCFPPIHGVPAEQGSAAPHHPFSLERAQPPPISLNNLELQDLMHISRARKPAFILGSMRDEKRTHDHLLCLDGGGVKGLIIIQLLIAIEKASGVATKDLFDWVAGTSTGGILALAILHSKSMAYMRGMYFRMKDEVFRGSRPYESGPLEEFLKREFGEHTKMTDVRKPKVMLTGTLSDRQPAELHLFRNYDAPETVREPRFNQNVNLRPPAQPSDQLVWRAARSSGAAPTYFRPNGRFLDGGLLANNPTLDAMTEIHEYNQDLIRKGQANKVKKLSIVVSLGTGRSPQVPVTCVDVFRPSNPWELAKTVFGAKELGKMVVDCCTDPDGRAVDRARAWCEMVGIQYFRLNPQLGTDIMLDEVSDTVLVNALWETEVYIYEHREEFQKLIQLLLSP

`CCCCCCCCCCCCCCC(=O)C(=O)N[C@H](/C=C/C=C/C(=O)O)CCCC` was tested, and the inhibition [1] was less than 25%, the inhibition [2] was 85% and the inhibition [3] was less than 25%.

Compound `CCCCCCCCCCCCCCC(=O)C(=O)NCCCC(=O)CCCC` has an inhibition [1] of less than 25%, an inhibition [2] of 32% and an inhibition [3] of less than 25%.

`CCCCCCCCCCCCCCC(=O)C(=O)NCC(=O)OC(C)(C)C` showed an inhibition [1] of 82%, an inhibition [2] of 80% and an inhibition [3] of 53%.

`CCCCCCCCCCCCCCC(=O)C(=O)N[C@@H](CCCC)CCCCC(=O)OCC` gave an inhibition [1] of less than 25%, an inhibition [2] of 62% and an inhibition [3] of 66%.

Work on `CCCCCCCCCCCCCCC(=O)C(=O)N[C@H](/C=C/C=C/C(=O)OCC)CCCC` yielded an inhibition [1] of 52%, an inhibition [2] of 64% and an inhibition [3] of 74%.

`COC(=O)CNC(=O)CCCCCCc1ccccc1` gave an inhibition [1] of less than 25%, an inhibition [2] of less than 25% and an inhibition [3] of less than 25%.

`CCCCCCCCCCCCCCC(=O)C(=O)NCCCCC(=O)OC(C)(C)C` was tested, and the inhibition [1] was 72%, the inhibition [2] was 74% and the inhibition [3] was 62%.

In the case of `C=CCOC(=O)CCCNC(=O)C(=O)CCCCCCCCCCCCCC`, the inhibition [1] is reported as 38%, the inhibition [2] is reported as 53% and the inhibition [3] is reported as 63%.

`CCCCCCCCCCCCCCC(=O)C(=O)NCCCC(=O)OCc1ccccc1` was tested, and the inhibition [1] was 38%, the inhibition [2] was 35% and the inhibition [3] was less than 25%.

With `CCCCCCCCCCCCCCC(=O)C(=O)NCCCCC(=O)OC` the inhibition [1] was 42%, the inhibition [2] was less than 25% and the inhibition [3] was less than 25%.

With `CCCCCCCCCCCCCCC(=O)C(=O)Nc1ccc(C(=O)OCC)cc1` the inhibition [1] was 78%, the inhibition [2] was 87% and the inhibition [3] was less than 25%.

For `CCCCCCCCCCCCCCC(=O)C(=O)N[C@@H](CCCC)CCC(=O)OC`, the inhibition [1] was 86%, the inhibition [2] was 87% and the inhibition [3] was 78%.

For `COC(=O)CNC(=O)C(=O)CCCCCCc1ccccc1`, the inhibition [1] was 30%, the inhibition [2] was 54% and the inhibition [3] was 31%.

`CCCCCCCCCCCCCCC(=O)C(=O)NCCC(=O)OCC` gave an inhibition [1] of 59%, an inhibition [2] of 44% and an inhibition [3] of 51%.

In the case of `CCCCCCCCCCCCCCC(=O)C(=O)NCCCCC(=O)OCC`, the inhibition [1] is reported as 47%, the inhibition [2] is reported as 31% and the inhibition [3] is reported as 35%.

`CC(C)(C)OC(=O)CCNC(=O)CCCCCCc1ccccc1` gave an inhibition [1] of 66%, an inhibition [2] of 36% and an inhibition [3] of 57%.

Work on `CCCCCCCCCCCCCCC(=O)C(=O)NCCC(=O)OC` yielded an inhibition [1] of 48%, an inhibition [2] of less than 25% and an inhibition [3] of less than 25%.

In the case of `CCCCCCCCCCCCCCC(=O)C(=O)NCC(=O)OCC`, the inhibition [1] is reported as 62%, the inhibition [2] is reported as 74% and the inhibition [3] is reported as 62%.

Work on `CCCCCCCCCCCCCCC(=O)C(=O)NCC(=O)OC` yielded an inhibition [1] of 52%, an inhibition [2] of 62% and an inhibition [3] of 45%.

Work on `CCCC[C@@H](CCC(=O)O)NC(=O)CCCCCCc1ccccc1` yielded an inhibition [1] of less than 25%, an inhibition [2] of less than 25% and an inhibition [3] of less than 25%.

In the case of `CCCCCCCCCCCCCCC(=O)C(=O)NCCCCOCC`, the inhibition [1] is reported as 64%, the inhibition [2] is reported as 62% and the inhibition [3] is reported as 51%.

`CCCCCCCCCCCCCCC(=O)C(=O)N[C@@H](C)CCC(=O)OC(C)(C)C` was tested, and the inhibition [1] was 87%, the inhibition [2] was 85% and the inhibition [3] was 72%.

In the case of `CC(C)(C)OC(=O)CCNC(=O)C(=O)CCCCCCc1ccccc1`, the inhibition [1] is reported as 69%, the inhibition [2] is reported as 82% and the inhibition [3] is reported as 81%.

For `CCCCCCCCCCCCCCC(=O)C(=O)NCCC(=O)OC(C)(C)C`, the inhibition [1] was 72%, the inhibition [2] was 79% and the inhibition [3] was 54%.

`CCCCCCCCCCCCCCC(=O)C(=O)N[C@H](CCC(=O)OC)CC(C)C` showed an inhibition [1] of 65%, an inhibition [2] of 83% and an inhibition [3] of 65%.

With `CCCC[C@H](CCC(=O)O)NC(=O)CCCCCCc1ccccc1` the inhibition [1] was 95%, the inhibition [2] was less than 25% and the inhibition [3] was less than 25%.
